The values below come from ChEMBL document CHEMBL4765238, “Structure-Based Discovery and Optimization of Benzo[ d]isoxazole Derivatives as Potent and Selective BET Inhibitors for Potential Treatment of Castration-Resistant Prostate Cancer (CRPC)” (J Med Chem, 2018).

Activity calls are given as the source filed them. The calls are words filed in the database; no cut-off is given here.

For one data set, the system named is DU-145. In words: Antiproliferative activity against AR-negative human DU-145 cells assessed as reduction in cell viability incubated for 72 hrs by cell-titer glo assay. The format is functional, cell-based. The note with it: DU-145, 72 h.
A further data set has as its system PC-3. In words: Antiproliferative activity against AR-negative human PC-3 cells assessed as reduction in cell viability incubated for 96 hrs by cell-titer glo assay. In kind it is functional, cell-based. The note with it: PC-3, 96 h.
A further data set relates to MCF7. In words: Antiproliferative activity against human MCF-7 cells assessed as reduction in cell viability incubated for 96 hrs by cell-titer glo assay. The note with it: MCF7, 96 h. In kind it is functional, cell-based.
The next data set relates to Hs-578T. Put plainly: Antiproliferative activity against human Hs-578T cells assessed as reduction in cell viability incubated for 72 hrs by cell-titer glo assay. In kind it is functional, cell-based.
The test system of the next data set is MV4-11. In words: Antiproliferative activity against human MV4-11 cells assessed as reduction in cell viability incubated for 120 hrs by cell-titer glo assay. The format is functional, cell-based. Particulars: MV4-11, 120 h.
Another data set deals with NCI-H1975. Put plainly: Antiproliferative activity against human NCI-H1975 cells assessed as reduction in cell viability incubated for 72 hrs by cell-titer glo assay. In kind it is functional, cell-based. Particulars: NCI-H1975, 72 h.
Data set [1] concerns LNCaP. In words: Inhibition of BET bromodomain in human LNCaP cells assessed as suppression of KLK2 mRNA expression at 5 uM incubated for 48 hrs by SYBR green dye based qRT-PCR analysis. In kind it is cell-based. The method in brief: (§1)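 LNCaP or VCaP cells exposed to vehicle (DMSO) or compound at 5 µM for 48 h; mRNA levels measured by qRT-PCR; mean ± s.e.m., n = 3; two-tailed Student's t-test.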
For orientation: Quantitative PCR measures a nucleic acid by following its amplification.

The test system of data set [2] is VCaP. Put plainly: Inhibition of BET bromodomain in human VCaP cells assessed as suppression of KLK2 mRNA expression at 5 uM incubated for 48 hrs by SYBR green dye based qRT-PCR analysis. The format is cell-based. The method in brief: as §1
The test system of data set [3] is VCaP. In words: Inhibition of BET bromodomain in human VCaP cells assessed as suppression of PSA mRNA expression at 5 uM incubated for 48 hrs by SYBR green dye based qRT-PCR analysis. In kind it is cell-based. An outline of the steps:
as §1

Data set [4] concerns LNCaP. Put plainly: Inhibition of BET bromodomain in human LNCaP cells assessed as suppression of TMPRSS2 mRNA expression at 5 uM incubated for 48 hrs by SYBR green dye based qRT-PCR analysis. The format is cell-based. An outline of the steps:
as §1

Data set [5] concerns LNCaP. In words: Inhibition of BET bromodomain in human LNCaP cells assessed as suppression of Myc mRNA expression at 5 uM incubated for 48 hrs by SYBR green dye based qRT-PCR analysis. The format is cell-based. An outline of the steps:
as §1

The test system of data set [6] is VCaP. In words: Inhibition of BET bromodomain in human VCaP cells assessed as suppression of ERG mRNA expression at 5 uM incubated for 48 hrs by SYBR green dye based qRT-PCR analysis. In kind it is cell-based. The method in brief: as §1
For data set [7], the system named is VCaP. In words: Inhibition of BET bromodomain in human VCaP cells assessed as suppression of full-length androgen receptor mRNA expression at 5 uM incubated for 48 hrs by SYBR green dye based qRT-PCR analysis. The format is cell-based. An outline of the steps: as §1
The test system of data set [8] is VCaP. In words: Inhibition of BET bromodomain in human VCaP cells assessed as suppression of AR-V7 mRNA expression at 5 uM incubated for 48 hrs by SYBR green dye based qRT-PCR analysis. The format is cell-based. The method in brief: as §1
In a further data set the test system is 22Rv1. In words: Inhibition of BET bromodomain in human 22Rv1 cells assessed as suppression of full-length androgen receptor protein expression at 1 to 16 uM incubated for 48 hrs by western blot analysis. The note with it: dose 1-16 µM. In kind it is cell-based.
In data set [9] the test system is LNCaP. In words: Inhibition of BET bromodomain in human LNCaP cells transfected with Luc-tagged PSA and renilla luciferase assessed as reduction in PSA transcriptional activity measured after 24 hrs by dual luciferase reporter gene assay. The format is cell-based. The note with it: dose 0.4-10 µM. The method in brief:
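LNCaP cells transfected with a PSA-luc reporter plasmid, then treated with vehicle or compound at 0.4, 2.0 or 10.0 µM; PSA transcriptional activity read by luciferase; mean ± s.e.m., n = 3; two-tailed Student's t-test.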
Background: A reporter such as luciferase makes a cellular process visible.

Data set [10] can be described thus: Cmax in Sprague-Dawley rat at 2 mg/kg, iv by LC/MS analysis. In kind it is ADME, organism-based. The note with it: in vivo. Further details: route intravenous, dose 2 mg/kg. The method in brief:
(§2)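 Sprague-Dawley rats dosed iv at 2 mg/kg (a separate oral arm received 10 mg/kg); plasma exposure parameters derived from the concentration–time profile.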

A short description of data set [11]: AUC in Sprague-Dawley rat at 2 mg/kg, iv by LC/MS analysis. The format is ADME, organism-based. Also on record: dose 2 mg/kg. Particulars: in vivo. The method in brief:
as §2

The subject of another data set is LNCaP C4-2B. In words: Inhibition of colony formation in human LNCaP C4-2B cells at 0.5 uM incubated for 14 days by crystal violet staining based assay. In kind it is functional, cell-based. Particulars: time 14.0 day. An outline of the steps: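 C4-2B cells cultured with vehicle (DMSO) or compound at 0.5, 1.0 or 2.0 μM for 14 days, then colonies stained and counted against vehicle.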

Data set [12] in a line: Toxicity in CB17/IcrHSD-Prkdc-SCID mouse xenografted with human LNCaP C4-2B cells assessed as effect on body weight at 50 mg/kg, ip administered 5 times per week for 25 days. The format is organism-based. Particulars: in vivo, 600 h, time 25 day. An outline of the steps:
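C4-2B xenograft mice randomized once tumors reached about 100 mm3. Vehicle or compound given i.p. at 50 mg/kg, five times per week, over a 25-day treatment period. Tolerability judged from body weight, tracked across treatment days, and from general behaviour.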

As usually defined, the IC50 is the concentration needed to halve the response being measured. A word on the Cmax: it is the peak of the concentration-time curve. Usually AUC stands for concentration integrated over time. In the case of `COc1cc2onc(C)c2cc1NS(=O)(=O)c1cc(Br)ccc1OC`, the IC50 with DU-145 was greater than 6000 nM; in the data set with PC-3 it was greater than 3000 nM; in the data set with MCF7, 1000 nM; in the data set with Hs-578T, 1000 nM; with MV4-11, 400 nM; in the data set with NCI-H1975, 2500 nM. For the same compound, the inhibition entry with LNCaP [1], with VCaP [2], in the data set with VCaP [3], in the data set on LNCaP [4], in the data set with LNCaP [5] and with VCaP [6] was “Active” throughout. Moreover, the inhibition result in the data set with VCaP [7], in the data set with VCaP [8], in the data set with 22Rv1 and with LNCaP C4-2B was “Active” in each case. The inhibition entry in the data set on LNCaP [9] was “Dose-dependent effect”. This compound also showed a Cmax in [10] of 1390 ng/mL. Further, the AUC in data set [11] was determined as 1170 ng·h/mL. Moreover, the Activity result in data set [12] is on record as “Non-Toxic”.
For `Cc1noc2ccc(-c3nc4ccc(N5CCOC[C@@H]5C)cc4n3CC3CCCCC3)cc12`, the IC50 in the data set with DU-145 was greater than 6000 nM; in the data set with PC-3, greater than 3000 nM; in the data set with MCF7, 1000 nM; in the data set on Hs-578T, 1000 nM; in the data set on MV4-11, 400 nM; in the data set with NCI-H1975, greater than 5000 nM. Further, the inhibition entry in the data set with LNCaP [1], with VCaP [2], in the data set with VCaP [3], in the data set on LNCaP [4], in the data set on LNCaP [5] and with VCaP [6] was “Active” each time. In addition, the inhibition entry in the data set on VCaP [7], in the data set with VCaP [8], in the data set with 22Rv1 and in the data set on LNCaP C4-2B was “Active” throughout. Besides, the inhibition result in the data set on LNCaP [9] was “Dose-dependent effect”. Further, in data set [10], the peak level (Cmax) was 807 ng/mL. In addition, in data set [11], the AUC was 881 ng·h/mL. For the same compound, the Activity result in data set [12] is on record as “Non-Toxic”.
